Results published in ChEMBL document CHEMBL3525966, “Compartmental and enzyme kinetic modeling to elucidate the biotransformation pathway of a centrally acting antitrypanosomal prodrug” (Drug Metab Dispos, 2013).

Columns and labels:
[1] = system: Liver microsome; test: Prodrug conversion in rat liver microsomes assessed as elution time at 10 uM after 180 mins incubation by HPLC-UV chromatography; assay type: ADME; conditions: 3 h
Summary of the method: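 HLM or RLM (0.5 mg/mL) were incubated in triplicate in 100 mM phosphate pH 7.4 with 10 mM MgCl2 and an NADPH-regenerating system (1 mM NADP+, glucose 6-phosphate, G6PDH). DB868 was 10 µM. Sampled up to 180 min. Prodrug and metabolites were measured by HPLC-UV at 359 nm and expressed relative to initial prodrug; DB829 LLOQ 50 nM.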

[2] = Drug metabolism in sandwich-cultured rat hepatocytes assessed as (Z)-6-(5-(5-carbamimidoylpyridin-2-yl)furan-2-yl)-N'methoxynicotinimidamide at 10 uM after 4 hrs of incubation by HPLC-MS/MS analysis; assay type: ADME, cell-based, Hepatocyte
Summary of the method: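 Sandwich-cultured hepatocytes were used on day 5 (human) or day 4 (rat) and rinsed with warm phenol-red-free DMEM. They were then exposed to 10 µM DB868 (0.1–0.2% DMSO) at 37°C. Medium and methanol/water cell lysates were collected at 0.5, 2, 4 and 24 h. Analytes were quantified by HPLC/MS/MS with deuterated internal standards; protein by Bradford. Replicates: 6 (human) or 4 (rat).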

[3] = system: Liver microsome; test: Drug metabolism in rat liver microsomes assessed as (Z)-N'-hydroxy-6-(5-(5-((Z)-N'-methoxycarbamimidoyl)pyridin-2-yl)furan-2-yl nicotinimidamide formation measured per mg of protein by HPLC-MS/MS analysis; assay type: ADME
Summary of the method: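 M1 formation kinetics: HLM or RLM (0.5 mg/mL) in phosphate pH 7.4 with MgCl2, DB868 0.1–100 µM, started with 2 mM NADPH. Run 5 min (HLM) or 10 min (RLM) under initial-rate conditions (<20% consumption) in triplicate. Quantified by HPLC/MS/MS with d6-DB868 internal standard. Fitted to a one-enzyme (HLM) or two-enzyme (RLM) Michaelis–Menten model; Clint = Vmax/Km.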

[4] = target: Cytochrome P450 3A4 (Homo sapiens, UniProt P08684); test: Prodrug conversion assessed as human recombinant CYP3A4-mediated (Z)-N'-hydroxy-6-(5-(5-((Z)-N'-methoxycarbamimidoyl)pyridin-2-yl)furan-2-yl) nicotinimidamide formation at 5 uM after 180 mins incubation by HPLC-UV chromatogram; assay type: ADME; conditions: recombinant enzyme, 15 min, in the assay text read “15 mins” for “180 mins”
Summary of the method: (§1)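 Insect-cell-expressed human or rat P450 (with NADPH-P450 reductase, some also with cytochrome b5) at 0.1 pmol/µL in 100 mM potassium phosphate pH 7.4 with 10 mM MgCl2. DB868 (for M1) or M1 (for M2) was added at 5 µM (0.5% DMSO) and started with 2 mM NADPH. Stopped after 15 min with ice-cold acetonitrile, then HPLC-UV. Duplicate incubations.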

[5] = target: T1, Cytochrome P450 1A2 (Homo sapiens, UniProt P05177); test: Prodrug conversion assessed as human recombinant CYP1A2-mediated (3Z,3'Z)-6,6'-(furan-2,5-diyl)bis(N'-hydroxynicotinimidamide) formation at 5 uM after 180 mins incubation by HPLC-UV chromatogram; assay type: ADME; conditions: recombinant enzyme, 15 min, in the assay text read “15 mins” for “180 mins”; summary of the method: as §1
T1 sequence (P05177 whole entry): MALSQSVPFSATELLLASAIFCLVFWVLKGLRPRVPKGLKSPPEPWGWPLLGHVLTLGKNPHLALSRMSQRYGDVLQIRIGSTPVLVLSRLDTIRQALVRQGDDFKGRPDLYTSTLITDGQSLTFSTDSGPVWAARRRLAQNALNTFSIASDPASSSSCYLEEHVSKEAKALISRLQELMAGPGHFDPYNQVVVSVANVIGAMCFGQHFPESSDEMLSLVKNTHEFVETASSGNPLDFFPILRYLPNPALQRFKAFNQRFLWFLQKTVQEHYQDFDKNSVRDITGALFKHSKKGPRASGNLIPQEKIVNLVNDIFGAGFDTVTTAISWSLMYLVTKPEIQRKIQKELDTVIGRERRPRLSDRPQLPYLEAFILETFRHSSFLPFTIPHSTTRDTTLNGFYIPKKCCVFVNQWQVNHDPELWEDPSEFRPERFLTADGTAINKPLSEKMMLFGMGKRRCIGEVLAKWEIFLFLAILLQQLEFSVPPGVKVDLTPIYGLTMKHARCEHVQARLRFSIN

[6] = target: T2, Cytochrome P450 1A2 (Rattus norvegicus, UniProt P04799); test: Prodrug conversion assessed as rat recombinant CYP1A2-mediated (3Z,3'Z)-6,6'-(furan-2,5-diyl)bis(N'-hydroxynicotinimidamide) formation at 5 uM after 180 mins incubation by HPLC-UV chromatogram; assay type: ADME; conditions: recombinant enzyme, 15 min, in the assay text read “15 mins” for “180 mins”; summary of the method: as §1
T2 sequence (P04799 whole entry): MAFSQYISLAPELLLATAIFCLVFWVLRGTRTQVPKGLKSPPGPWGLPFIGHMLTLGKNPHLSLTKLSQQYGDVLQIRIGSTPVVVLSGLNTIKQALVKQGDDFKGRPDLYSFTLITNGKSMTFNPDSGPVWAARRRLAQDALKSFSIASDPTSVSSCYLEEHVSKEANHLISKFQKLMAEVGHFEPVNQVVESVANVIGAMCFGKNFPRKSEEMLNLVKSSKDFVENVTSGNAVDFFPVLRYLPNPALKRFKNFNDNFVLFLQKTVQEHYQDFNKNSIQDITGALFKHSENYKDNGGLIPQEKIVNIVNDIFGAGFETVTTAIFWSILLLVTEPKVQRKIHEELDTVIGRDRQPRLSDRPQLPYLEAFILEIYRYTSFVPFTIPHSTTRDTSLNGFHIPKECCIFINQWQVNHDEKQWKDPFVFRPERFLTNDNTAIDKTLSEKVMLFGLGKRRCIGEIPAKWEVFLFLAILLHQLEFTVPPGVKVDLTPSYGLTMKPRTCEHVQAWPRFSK

Chain of Cytochrome P450 3A4 (P08684 whole entry): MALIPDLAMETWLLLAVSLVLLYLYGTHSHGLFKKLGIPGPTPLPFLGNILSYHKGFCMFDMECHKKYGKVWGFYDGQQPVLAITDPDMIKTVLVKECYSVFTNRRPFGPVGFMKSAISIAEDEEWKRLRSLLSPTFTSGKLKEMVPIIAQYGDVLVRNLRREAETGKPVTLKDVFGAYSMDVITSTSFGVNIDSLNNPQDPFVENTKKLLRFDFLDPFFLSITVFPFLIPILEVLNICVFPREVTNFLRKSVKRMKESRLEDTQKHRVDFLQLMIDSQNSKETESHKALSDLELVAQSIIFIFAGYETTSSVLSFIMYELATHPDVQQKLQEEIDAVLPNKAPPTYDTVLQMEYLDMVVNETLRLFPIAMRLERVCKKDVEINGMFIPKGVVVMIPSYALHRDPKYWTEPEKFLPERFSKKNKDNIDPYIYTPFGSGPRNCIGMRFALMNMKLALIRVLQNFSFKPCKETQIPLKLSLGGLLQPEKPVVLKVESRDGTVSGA

With `CO/N=C(\N)c1ccc(-c2ccc(-c3ccc(/C(N)=N/OC)cn3)o2)nc1.Cl` the Retention_time [1] was 18.5 min, the Drug metabolism [2] was “metabolite_detected” and the Vmax [3] was 12 pmol/min. For the same molecule, the Drug metabolism [4] was “metabolite_detected”, the Drug metabolism [5] was “metabolite_detected” and the Drug metabolism [6] was “metabolite_detected”.
